In the library only some 1% were active in any assay of this set; here they are far more common.
PDI inh – PDI (human) enzyme inhibition. P07237. inhibition, % at 10 µM. PDI insulin aggregation turbidity, A650, 90 min. AID 588391. actives 0.052% (n = 350,000);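 active = mean inhibition across replicates of 30% or more, whatever share of single replicates reach that level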
IMP-1 inh-1 – blocks Pseudomonas aeruginosa IMP-1 metallo-beta-lactamase; inhibition, % at 5.6 µM; purified IMP-1, nitrocefin hydrolysis, epi-absorbance fluorescence; actives 0.45% (n = 290,000);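 active = inhibition above the mean plus 3 SD of all compounds in the same screening run, cut at about 4.5% in these data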;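 note: 0% = IMP-1 with DMSO and 100% = DMSO wells lacking enzyme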
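Assay system: purified recombinant IMP-1 beta-lactamase. Input: IMP-1 0.2 nM before substrate addition. Buffer or medium: Zinc- and detergent-supplemented HEPES buffer, pH 7.1. Schedule: 25 °C, 15 min preincubation, 25 min reaction. Signal: Epi-absorbance fluorescence, 480 nm excitation, 530 nm emission. Evaluation: percent inhibition from optical density relative to buffer-blank wells.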
PvdQ acylase – P. aeruginosa PvdQ acylase inhibition; purified PvdQ acylase, fluorescence plate reader; actives 0.063% (n = 340,000); inhibition, % at 10 µM; AID 488965; in the data active = inhibition above about 30%, passing the limit was not always enough;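 note: 0% = vehicle neutral wells and 100% = reference inhibitor wells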
VIM-2 inh – blocks Pseudomonas aeruginosa VIM-2 metallo-beta-lactamase. purified VIM-2, nitrocefin hydrolysis, epi-absorbance fluorescence. inhibition, % at 5.6 µM. actives 0.89% (n = 290,000). AID 1527;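 active = inhibition above the mean of all tested compounds plus 3 SD, cutoff set per screening run, cut at about 7.5% in these data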;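 note: red hydrolysis product quenches plate fluorescence so inhibitors raise well fluorescence; 0% = enzyme with DMSO and 100% = DMSO without enzyme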
PglD inh – blocks C. jejuni PglD acetyltransferase activity; purified PglD enzyme, DTNB colorimetric CoA detection; inhibition, % at 12.5 µM; actives 0.098% (n = 360,000); in the data active = inhibition above about 16%, passing the limit was not always enough
ERp5 block – ERp5 (human) disulfide isomerase inhibition; inhibition, % at 9.99 µM; AID 651711; Q15084; actives 0.05% (n = 350,000); ERp5 insulin aggregation, absorbance 650 nm, 90 min;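 active = mean replicate inhibition above about 25%, with every replicate also reaching it, limit read from the data, passing the limit was not always enough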
IMP-1 inh-2 – blocks IMP-1 metallo-beta-lactamase in VIM-2 selectivity screen. shares compounds with VIM-2 inh. purified IMP-1, nitrocefin hydrolysis, epi-absorbance fluorescence. inhibition, % at 5.6 µM. 1,300 tested, under 10 active. AID 1856; call rule not given here;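 note: 0% = enzyme with vehicle and 100% = vehicle without enzyme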
VIM-2 FRET inh – VIM-2 FRET inhibition, artifact counter-screen; shares compounds with VIM-2 inh; actives 23% (n = 1,300); purified VIM-2, CCF2 FRET substrate hydrolysis; inhibition, % at 5.6 µM;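 active = inhibition above the mean of all tested compounds plus 3 SD, cut at about 19% in these data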;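 note: 0% = VIM-2 plus DMSO and 100% = no enzyme wells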
TEM-1 inh – selectivity counter-screen for VIM-2 inhibitors: E. coli TEM-1 inhibitors; shares compounds with VIM-2 inh; Purified TEM-1, nitrocefin hydrolysis, epi-absorbance fluorescence; actives 3% (n = 1,300); inhibition, % at 5.6 µM; AID 1866;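 active = inhibition above that campaign's mean inhibition plus 3 SD, cut at about 0.46% in these data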;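 note: 0% = TEM-1 with DMSO and 100% = TEM-1 with 100 µM potassium clavulanate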
Target sequence (P62593 whole entry, looked up): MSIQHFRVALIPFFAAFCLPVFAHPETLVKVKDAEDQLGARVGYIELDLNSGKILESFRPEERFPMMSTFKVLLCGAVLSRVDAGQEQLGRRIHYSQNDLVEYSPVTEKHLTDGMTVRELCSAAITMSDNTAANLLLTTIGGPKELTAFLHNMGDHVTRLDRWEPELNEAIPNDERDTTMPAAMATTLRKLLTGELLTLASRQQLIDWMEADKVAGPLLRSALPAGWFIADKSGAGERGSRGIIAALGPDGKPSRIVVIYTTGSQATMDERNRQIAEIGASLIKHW
VIM-2 confirm 2 – confirmation of P. aeruginosa VIM-2 metallo-beta-lactamase inhibitors; inhibition, % at 5.6 µM; shares compounds with VIM-2 inh; actives 96% (n = 1,300); purified VIM-2, nitrocefin hydrolysis, epi-absorbance;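 active = inhibition of the VIM-2 beta-lactamase enzyme above about 11% from the earlier first-round screen, limit read from the data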;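 note: 0% = VIM-2 with DMSO and 100% = buffer wells without enzyme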
* = called active by the depositor.

CC(OC(=O)c1cc2ccccc2cc1O)C(=O)Nc1ccc(S(N)(=O)=O)cc1 (stereo unspecified) was read as PDI inh 2.6, IMP-1 inh-1 -1.9, PvdQ acylase 0.6, VIM-2 inh -1.7, PglD inh -3.8 and ERp5 block -7.1.
For Cc1cc(NCCCn2ccnc2)n2nc(C)c(-c3ccc(Cl)cc3)c2n1 the results were PDI inh 3.5, IMP-1 inh-1 -0.1, PvdQ acylase -15.6, VIM-2 inh 50.1*, PglD inh 6.4, IMP-1 inh-2 -2.5, VIM-2 FRET inh -21.9, TEM-1 inh -6.1 and VIM-2 confirm 2 60.5*.
For O=C(O)c1[nH]c2ccc(Br)cc2c1CCN1C(=O)c2cccc([N+](=O)[O-])c2C1=O the results were PDI inh -1.4, IMP-1 inh-1 -2.4, PvdQ acylase 1.8, VIM-2 inh 60.6*, ERp5 block -4.9, IMP-1 inh-2 -3.0, VIM-2 FRET inh 79.2*, TEM-1 inh -7.4 and VIM-2 confirm 2 68.4*.
`COc1ccc(OC)c(C2C(C(=O)c3ccco3)=C(O)C(=O)N2Cc2cccnc2)c1` (stereo unspecified) gave PDI inh -7.1, IMP-1 inh-1 -1.5, PvdQ acylase -0.8, VIM-2 inh 61.1*, PglD inh -0.3, ERp5 block 0.3, IMP-1 inh-2 -2.4, VIM-2 FRET inh 78.2*, TEM-1 inh -5.0 and VIM-2 confirm 2 67.9*.
Screening Cc1cc(NCCCn2ccnc2)n2nc(C)c(-c3ccccc3)c2n1 returned PDI inh -5.0, IMP-1 inh-1 -2.8, PvdQ acylase -14.8, VIM-2 inh 68.1*, PglD inh -1.7, IMP-1 inh-2 -3.9, VIM-2 FRET inh -15.1, TEM-1 inh -6.8 and VIM-2 confirm 2 79.3*.
Screening COc1ccc(C(=O)NC(C)c2ccc(-n3ccnc3)cc2)c(OC)c1 (stereo unspecified) returned PDI inh -3.1, IMP-1 inh-1 -3.4, PvdQ acylase -12.6, VIM-2 inh 21.6*, PglD inh -2.9, ERp5 block 2.7, IMP-1 inh-2 -4.7, VIM-2 FRET inh -6.7, TEM-1 inh -8.5 and VIM-2 confirm 2 34.2*.
CCn1c(C)c(C(C)=O)c(N2CCN(C(c3ccccc3)c3ccccc3)CC2)nc1=S was read as PDI inh 6.1, IMP-1 inh-1 -2.6, PvdQ acylase -11.0, VIM-2 inh 0.3 and ERp5 block 2.2.
Screening C[C@@H]1CCCCO[C@@H](CN(C)S(=O)(=O)c2ccc(F)cc2)[C@@H](C)CN([C@@H](C)CO)C(=O)c2cc(NC(=O)Cc3ccccc3)ccc2O1 returned PglD inh -3.2.
Screening CCCN1CCN(C(=O)CCn2c(=O)c3cccn3c3cccnc32)CC1 returned PDI inh 9.4, IMP-1 inh-1 -0.1, PvdQ acylase 12.8, VIM-2 inh 12.6*, PglD inh 7.3, ERp5 block 2.5, IMP-1 inh-2 -3.8, VIM-2 FRET inh -2.9, TEM-1 inh -5.6 and VIM-2 confirm 2 23.8*.
`CC(C)Cn1c(-c2ccco2)nc2c(c(=O)c3ccccc3n2C)c1=O` gave IMP-1 inh-1 -2.3, VIM-2 inh 13.5*, ERp5 block 3.7, IMP-1 inh-2 -3.0, VIM-2 FRET inh -2.5, TEM-1 inh -5.4 and VIM-2 confirm 2 31.9*.
`C[C@H](CO)N1C[C@H](C)[C@H](CN(C)C(=O)Nc2ccc3c(c2)OCO3)Oc2c(NC(=O)C3CCOCC3)cccc2C1=O` gave PglD inh -1.3 and ERp5 block -4.5.
